Laboratory results published in ChEMBL document CHEMBL1126084, “2-Acetylpyridine thiocarbonohydrazones. Potent inactivators of herpes simplex virus ribonucleotide reductase” (J Med Chem, 1992).

Test system: Human alphaherpesvirus 1
Assay: Inhibitory index against HSV-1 ribonucleotide reductase calculated as, [1+k inact/f+0.01] where f = 1-% inhibition/100).
Type: functional
Settings: not given
Method in brief: (§1)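 Index per eq 1 combines kinact and percent inhibition of initial velocity from reductase reactions ±5 μM inhibitor (unless otherwise indicated). 0.99 is subtracted from the calculated ratio, so a non-inhibiting, non-inactivating compound scores zero. HSV-1 and human enzymes were assayed under their respective conditions.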

| Compound | Inhibitory index |
| --- | --- |
| C/C(=N\N=C(/S)N/N=C(\S)Nc1ccccc1)c1ccccn1 | 21 |

Test system: Human alphaherpesvirus 1
Assay: Inactivation of HSV-1 ribonucleotide reductase by the compound (5 uM) at rate constant K inact.
Type: functional
Settings: not given
Method in brief: (§2)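 Partially purified HSV-1 ribonucleotide reductase, assayed by reduction of purified [14C]CDP in 200 mM Hepes Na+ pH 7.7, 10 mM dithiothreitol, 2 μM CDP (500 Ci/mol, 3–4 × Km), with and without 5 μM inhibitor unless otherwise indicated. First-order kinact (per hour) and v0 of decelerating product time courses come from iterative nonlinear least squares. kinact is the net increase over the uninhibited control, and % inhibition refers to v0.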

| Compound | kinact |
| --- | --- |
| C/C(=N\N=C(/S)N/N=C(\S)Nc1ccccc1)c1ccccn1 | 20 h⁻¹ |

Biological target: T1, Ribonucleoside-diphosphate reductase RR1 (Homo sapiens) (UniProt P23921+Q7LG56+P31350)
Assay: Inhibition of human ribonucleotide reductase by the compound (5 uM)
Type: protein-complex assay
Settings: not given
Method in brief: (§3)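 The ATP contributed about 3 μM iron, keeping inhibitors iron-complexed. Reactions ran ±5 μM inhibitor unless otherwise indicated. kinact (per hour, net over the control) and v0 came from iterative nonlinear least-squares fits of decelerating time courses.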

| inhibition | Compound |
| --- | --- |
| 59% | C/C(=N\N=C(/S)N/N=C(\S)Nc1ccccc1)c1ccccn1 |

Test system: Human alphaherpesvirus 1
Assay: Inhibition of HSV-1 ribonucleotide reductase by the compound (5 uM)
Type: functional
Settings: not given
Method in brief: as §2

| Compound | Inhibition |
| --- | --- |
| C/C(=N\N=C(/S)N/N=C(\S)Nc1ccccc1)c1ccccn1 | 7% |

Biological target: T1, Ribonucleoside-diphosphate reductase RR1 (Homo sapiens)
Assay: Inhibitory index against human ribonucleotide reductase calculated as, [1+k inact/f+0.01] where f = 1-% inhibition/100).
Type: protein-complex assay
Settings: not given
Method in brief: as §1

| Inhibitory index | Compound |
| --- | --- |
| 8.5 | C/C(=N\N=C(/S)N/N=C(\S)Nc1ccccc1)c1ccccn1 |

Biological target: T1, Ribonucleoside-diphosphate reductase RR1 (Homo sapiens)
Assay: Inactivation of human ribonucleotide reductase by the compound (5 uM) at rate constant K inact.
Type: protein-complex assay
Settings: not given
Method in brief: as §3

| kinact | Compound |
| --- | --- |
| 3 h⁻¹ | C/C(=N\N=C(/S)N/N=C(\S)Nc1ccccc1)c1ccccn1 |

Test system: Human alphaherpesvirus 1
Assay: Inhibition of HSV-1 ribonucleotide reductase
Set-up: concentration or dose not given beside the values
Settings: concentration not given here
Method in brief: as §2

| inhibition | Compound |
| --- | --- |
| 51% | S=C(N/N=C/c1ccccn1)NNC(=S)Nc1ccccc1Cl |
| 31% | C/C(=N\N=C(/S)N/N=C(\S)Nc1ccc(Cl)cc1C)c1ccccn1 |
| 44% | COc1ccc([N+](=O)[O-])cc1/N=C(\S)N/N=C(\S)N/N=C(\C)c1ccccn1 |
| 6.7% | COc1cccc(N/C(S)=N/N=C(\S)N/N=C(\C)c2ccccn2)c1 |
| 18% | C/C(=N\N=C(/S)N/N=C(\S)Nc1ccccc1I)c1ccccn1 |
| 0% | C/C(=N\N=C(/S)N/N=C(\S)Nc1cccc(C#N)c1)c1ccccn1 |
| 10% | C/C(=N\N=C(/S)N/N=C(\S)Nc1ccc(C(C)(C)C)cc1)c1ccccn1 |

Test system: Human alphaherpesvirus 1
Assay: Inhibitory index against HSV-1 ribonucleotide reductase
Settings: not given
Method in brief: as §1

| Inhibitory index | Compound |
| --- | --- |
| 25 | S=C(N/N=C/c1ccccn1)NNC(=S)Nc1ccccc1Cl |
| 42 | C/C(=N\N=C(/S)N/N=C(\S)Nc1ccc(Cl)cc1C)c1ccccn1 |
| 71 | COc1ccc([N+](=O)[O-])cc1/N=C(\S)N/N=C(\S)N/N=C(\C)c1ccccn1 |
| 22 | COc1cccc(N/C(S)=N/N=C(\S)N/N=C(\C)c2ccccn2)c1 |
| 35 | C/C(=N\N=C(/S)N/N=C(\S)Nc1ccccc1I)c1ccccn1 |
| 32 | C/C(=N\N=C(/S)N/N=C(\S)Nc1cccc(C#N)c1)c1ccccn1 |

Test system: Human alphaherpesvirus 1
Assay: Inactivation of HSV-1 ribonucleotide reductase at rate constant K inact
Settings: not given
Method in brief: as §2

| kinact | Compound |
| --- | --- |
| 12 h⁻¹ | S=C(N/N=C/c1ccccn1)NNC(=S)Nc1ccccc1Cl |
| 29 h⁻¹ | C/C(=N\N=C(/S)N/N=C(\S)Nc1ccc(Cl)cc1C)c1ccccn1 |
| 40 h⁻¹ | COc1ccc([N+](=O)[O-])cc1/N=C(\S)N/N=C(\S)N/N=C(\C)c1ccccn1 |
| 21 h⁻¹ | COc1cccc(N/C(S)=N/N=C(\S)N/N=C(\C)c2ccccn2)c1 |
| 29 h⁻¹ | C/C(=N\N=C(/S)N/N=C(\S)Nc1ccccc1I)c1ccccn1 |
| 32 h⁻¹ | C/C(=N\N=C(/S)N/N=C(\S)Nc1cccc(C#N)c1)c1ccccn1 |
| 16 h⁻¹ | C/C(=N\N=C(/S)N/N=C(\S)Nc1ccc(C(C)(C)C)cc1)c1ccccn1 |

Biological target: T1, Ribonucleoside-diphosphate reductase RR1 (Homo sapiens)
Assay: Inhibition of human ribonucleotide reductase
Type: protein-complex assay
Set-up: concentration or dose not given beside the values
Settings: concentration not given here
Method in brief: as §3

| inhibition | Compound |
| --- | --- |
| 45% | S=C(N/N=C/c1ccccn1)NNC(=S)Nc1ccccc1Cl |
| 55% | C/C(=N\N=C(/S)N/N=C(\S)Nc1ccc(Cl)cc1C)c1ccccn1 |
| 11% | COc1ccc([N+](=O)[O-])cc1/N=C(\S)N/N=C(\S)N/N=C(\C)c1ccccn1 |
| 58% | COc1cccc(N/C(S)=N/N=C(\S)N/N=C(\C)c2ccccn2)c1 |
| 23% | C/C(=N\N=C(/S)N/N=C(\S)Nc1ccccc1I)c1ccccn1 |
| 80% | C/C(=N\N=C(/S)N/N=C(\S)Nc1cccc(C#N)c1)c1ccccn1 |

Biological target: T1, Ribonucleoside-diphosphate reductase RR1 (Homo sapiens)
Assay: Inhibitory index against human ribonucleotide reductase
Type: protein-complex assay
Settings: not given
Method in brief: as §1

| Inhibitory index | Compound |
| --- | --- |
| 0.8 | S=C(N/N=C/c1ccccn1)NNC(=S)Nc1ccccc1Cl |
| 3.4 | C/C(=N\N=C(/S)N/N=C(\S)Nc1ccc(Cl)cc1C)c1ccccn1 |
| 3.5 | COc1ccc([N+](=O)[O-])cc1/N=C(\S)N/N=C(\S)N/N=C(\C)c1ccccn1 |
| 1.7 | COc1cccc(N/C(S)=N/N=C(\S)N/N=C(\C)c2ccccn2)c1 |
| 5.4 | C/C(=N\N=C(/S)N/N=C(\S)Nc1ccccc1I)c1ccccn1 |
| 6.6 | C/C(=N\N=C(/S)N/N=C(\S)Nc1cccc(C#N)c1)c1ccccn1 |

Biological target: T1, Ribonucleoside-diphosphate reductase RR1 (Homo sapiens)
Assay: Inactivation of human ribonucleotide reductase at rate constant K inact
Type: protein-complex assay
Settings: not given
Method in brief: as §3

| kinact | Compound |
| --- | --- |
| 0 h⁻¹ | S=C(N/N=C/c1ccccn1)NNC(=S)Nc1ccccc1Cl |
| 1 h⁻¹ | C/C(=N\N=C(/S)N/N=C(\S)Nc1ccc(Cl)cc1C)c1ccccn1 |
| 3 h⁻¹ | COc1ccc([N+](=O)[O-])cc1/N=C(\S)N/N=C(\S)N/N=C(\C)c1ccccn1 |
| 7 h⁻¹ | COc1cccc(N/C(S)=N/N=C(\S)N/N=C(\C)c2ccccn2)c1 |
| 4 h⁻¹ | C/C(=N\N=C(/S)N/N=C(\S)Nc1ccccc1I)c1ccccn1 |
| 0.6 h⁻¹ | C/C(=N\N=C(/S)N/N=C(\S)Nc1cccc(C#N)c1)c1ccccn1 |

Biological target: T1, Ribonucleoside-diphosphate reductase RR1 (Homo sapiens)
Assay: Apparent enzyme activity measured as the ratio of HSV-1 and human enzyme inhibition induces
Type: functional
Settings: Human alphaherpesvirus 1
Method in brief: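 Apparent selectivity is the ratio of HSV-1 to human inhibition indices, each from eq 1 at 5 μM inhibitor or at the indicated concentration for each enzyme.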

| Apparent selectivity (HSV-1/human inhibition index ratio) | Compound |
| --- | --- |
| 31 | S=C(N/N=C/c1ccccn1)NNC(=S)Nc1ccccc1Cl |
| 12 | C/C(=N\N=C(/S)N/N=C(\S)Nc1ccc(Cl)cc1C)c1ccccn1 |
| 21 | COc1ccc([N+](=O)[O-])cc1/N=C(\S)N/N=C(\S)N/N=C(\C)c1ccccn1 |
| 1.3 | COc1cccc(N/C(S)=N/N=C(\S)N/N=C(\C)c2ccccn2)c1 |
| 6.5 | C/C(=N\N=C(/S)N/N=C(\S)Nc1ccccc1I)c1ccccn1 |
| 4.8 | C/C(=N\N=C(/S)N/N=C(\S)Nc1cccc(C#N)c1)c1ccccn1 |
| 2.5 | C/C(=N\N=C(/S)N/N=C(\S)Nc1ccccc1)c1ccccn1 |
